# LANA-H2B inh – blocks KSHV LANA binding to histone H2A/H2B; Q9QR71; cell-free LANA-H2A/H2B peptide, fluorescence polarization; inhibition, % (no concentration beside the values); 320,000 tested, 0.6% active; AID 2629; in the data active = inhibition mostly above about 10%, no sharp cut-off; inactive = mostly below about 6.7%
# RanGTP-Impb inh – disruptors of Ran-importin-beta complex formation – biochemical, FRET, CFP-Ran, YFP-importin-beta, homogeneous, primary screen. cell-free CFP-Ran/YFP-importin-beta FRET ratio. inhibition, % (test concentration not listed). 300,000 tested, 1.1% active;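 active = more than half of the replicate wells show a fall in the fluorescence ratio signal beyond about 16%, limit read from the data, passing the limit was not always enough; inconclusive = exactly half of the replicate wells pass the set limit; inactive = fewer than half of replicates pass the limit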
# EBV gp42 inh – EBV gp42 inhibition. Q1HVG2. Fluorescence polarization binding assay, mP read-out. inhibition, % (tested at 21.74 µM). 220,000 tested, 0.42% active. AID 1085; in the data active = inhibition above about 50%
# Runt-CBFb FRET – inhibitors of human RUNX1 Runt domain binding to CBFb | Q01196+Q13951 | Cerulean-Runt/Venus-CBFb FRET ratio 530/480, 1 h | inhibition, % at 20 µM | 220,000 tested, 0.46% active | AID 1496;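 active = inhibition over about 50% at 20 µM in the single-dose screen, limit read from the data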
# Target sequence (Q01196 whole entry, looked up, the tested form may be a part): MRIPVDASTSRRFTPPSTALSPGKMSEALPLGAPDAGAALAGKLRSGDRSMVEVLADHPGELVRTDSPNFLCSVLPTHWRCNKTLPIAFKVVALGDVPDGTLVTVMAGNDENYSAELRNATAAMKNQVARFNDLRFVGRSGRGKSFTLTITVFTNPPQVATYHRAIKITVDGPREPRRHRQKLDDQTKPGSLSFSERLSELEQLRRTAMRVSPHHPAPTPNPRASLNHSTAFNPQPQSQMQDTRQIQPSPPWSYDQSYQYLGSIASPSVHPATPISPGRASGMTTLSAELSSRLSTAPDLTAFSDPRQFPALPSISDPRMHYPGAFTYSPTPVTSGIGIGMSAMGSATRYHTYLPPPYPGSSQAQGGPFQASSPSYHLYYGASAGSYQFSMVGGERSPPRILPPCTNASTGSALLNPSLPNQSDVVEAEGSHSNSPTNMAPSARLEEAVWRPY
# Target sequence (Q13951 whole entry, looked up, the tested form may be a part): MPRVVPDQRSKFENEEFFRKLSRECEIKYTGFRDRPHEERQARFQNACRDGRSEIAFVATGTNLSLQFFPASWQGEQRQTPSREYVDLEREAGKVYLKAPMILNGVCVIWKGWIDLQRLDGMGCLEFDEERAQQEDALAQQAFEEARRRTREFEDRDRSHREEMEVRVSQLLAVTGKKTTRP
#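 Assay system: Cerulean-Runt domain / Medium: Tris 50 mM pH 7.5, KCl, K2SO4, 0.01% BSA / Timing: protein complex preformed 1 h, compound exposure 1 h, room temperature, dark / Measured by: FRET, excitation 422 nm, emission at 530 and 480 nm / Evaluation: loss of energy transfer signal / Control set: 5 µM unlabeled CBFb as full-inhibition high control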
# Runt-SMMHC FRET – inhibitors of human RUNX1 Runt domain binding to CBFb-SMMHC | Cerulean-Runt/Venus-CBFb-SMMHC FRET ratio 530/480, 1 h | inhibition, % at 20 µM | 220,000 tested, 0.74% active;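 active = mean inhibition across duplicate retests at 20 µM reaching about 50%, limit read from the data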;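 also: inhibitors lower the FRET ratio by blocking Runt binding to CBFb-SMMHC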
# MEX-5 binding – C. elegans MEX-5 TCR-2 RNA binding activity; 300,000 tested, 0.38% active; Q9XUB2; MEX-5/FITC-TCR2 RNA binding, fluorescence polarization; hits give low values; activity score (negative = inhibition of binding), % at 10 µM;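 active = inhibition past about -25% in most replicates, and total fluorescence under double the plate's negative control median, limit read from the data; inconclusive = replicates evenly split on the limit, or fluorescence at least double controls; inactive = too little inhibition in most replicates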
# A number is an active result; . = inactive; ? = inconclusive; / = no result given; + = active, no number; ! = repeats disagree. Only some compounds are listed: those with a hit (about 2.4% of all), similar ones and a draw of the others.
SMILES,LANA-H2B inh,RanGTP-Impb inh,EBV gp42 inh,Runt-CBFb FRET,Runt-SMMHC FRET,MEX-5 binding
Cc1cc(NC(=O)CCCC(=O)N(CC(=O)NC2CCCCC2)c2ccccc2)no1,.,.,.,.,.,.
COc1ccc(-n2c(O)cnc2Nc2nc(C)cc(C)n2)cc1OC,.,.,.,.,.,.
COC(=O)c1c(/N=C/N(C)C)sc2c1CCN(c1ncc(C(F)(F)F)cc1Cl)C2,.,.,.,.,57.8,.
Cc1cccn2c(=O)c3cc(C#N)c(=NC(=O)c4ccco4)n(Cc4ccco4)c3nc12,.,119.9,.,.,88.1,.
CCOc1ccc(C2C(C#N)=C(N)N3C(=C2C#N)Sc2ccccc23)cc1 (configuration not stated),.,?,/,.,.,.
CCc1ccc(-c2cn3nc(C)c(C)nc3n2)cc1,.,106.7,.,/,.,.
Cc1cccc(C(C)C)c1NC(=O)C1CCN(S(=O)(=O)c2ccccc2)CC1,.,.,/,/,/,.
CC1=Nc2ccccc2/C1=C/c1nc(-c2ccc(C)s2)oc1O,.,37,.,.,.,.
CSC1=NSC2=NC(=O)/C(=C\c3coc4ccccc4c3=O)C(=N)N12,.,/,76,.,.,/
Cc1cc(Nc2ccc(O)cc2)n2c(nc3ccccc32)c1C#N,.,.,.,.,.,.
O=C(/C=C/Nc1ccccc1)c1ccc(Cl)cc1Cl,5.1,.,/,/,/,.
CCC1Sc2ccccc2N(CC(=O)NC2CCCCC2)C1=O (configuration not stated),.,.,.,.,.,.
O=C(CN1CCOCC1)Nc1ccccc1Cl,.,.,.,.,.,.
Cc1cc(C)n(-c2nc3ccccc3nc2Nc2ccc3c(c2)OCO3)n1,.,.,.,.,.,.
CCOc1ccc(C2OC34CCCCC3C(C#N)(C#N)C2(C#N)C(=N)O4)cc1OC (configuration not stated),.,45.4,.,.,.,-29.0
CN1C(=O)/C(=C\C=C2/CCCN2C)N(C)C1=S,.,?,.,.,.,.
O=C(/C=C/c1ccc(OCCCF)cc1)Nc1ccnc(-c2cccnc2)n1,.,.,.,.,.,-51
CCOC(=O)COc1cccc(C2NC(=O)c3ccccc3O2)c1 (configuration not stated),.,.,/,/,/,.
CCN(CC)S(=O)(=O)c1ccc(NS(=O)(=O)c2ccc(F)cc2)cc1,.,.,.,.,.,.
O=C(Cc1nc2ccccc2[nH]c1=O)c1ccccc1,/,.,52,.,.,-61
Cc1ccc(S(=O)(=O)Nc2ccccc2F)cc1C(=O)NNC(=O)c1ccccc1O,.,.,/,/,/,-37.2
CCOC(=O)N1CCN(C(=O)c2c[nH]c3ccc(S(=O)(=O)N(C)c4ccc(OCC)cc4)cc3c2=O)CC1,.,.,/,/,/,.
Cc1nn(C)c(C(=O)NNC(=O)NC2CCCCC2)c1Cl,/,.,/,/,/,.
O=C(CSc1nc2ccccc2c(=O)n1CC1CCCO1)NCCc1ccccc1 (configuration not stated),.,.,/,/,/,.
O=c1cc(N2CCCC2)[nH]c(=O)n1-c1ccc(Cl)cc1,.,59,.,.,.,.
SMILES,LANA-H2B inh,RanGTP-Impb inh,EBV gp42 inh,Runt-CBFb FRET,Runt-SMMHC FRET,MEX-5 binding
CCCCn1c(-c2cccs2)nc2oc3ccccc3c(=O)c2c1=O,.,.,.,.,.,.
NS(=O)(=O)c1ccc(Nc2nc(-c3ccc(F)cc3)cs2)cc1,.,.,.,.,.,.
Cc1ccc2nc(/C(C#N)=C/c3ccc(O)c(O)c3)[nH]c2c1,.,28.4,/,/,/,.
O=C(Nc1ccccc1C(=O)Nc1ccc2c(c1)OCO2)c1cccs1,.,.,.,.,.,.
Oc1ccc(/C=N/Nc2ccc(Cl)nn2)c(O)c1O,.,.,/,/,/,-48.2
CC(C)(C)NC(=O)CSc1nnc(C2CC2)n1-c1ccccc1,.,52,.,.,.,.
COC(=O)c1c(N(S(C)(=O)=O)S(C)(=O)=O)sc2c1CCN(c1ncc(C(F)(F)F)cc1Cl)C2,.,.,.,65.1,79.2,.
O=C1C=C(Nc2cccc(O)c2)CC(c2ccco2)C1 (configuration not stated),.,64.2,.,.,.,.
O=C(O)c1ccc(SCc2ccccc2)nc1,.,.,/,/,/,.
CC(C)CN(C(=O)c1cccc(Cl)c1)c1c(N)n(Cc2ccccc2)c(=O)[nH]c1=O,.,/,/,/,/,/
COc1cc(C(=O)NNC(=O)NC2CCCCC2)cc(OC)c1OC,14,.,.,.,.,.
CC(NC(=O)C(=O)N/N=C\c1cccc([N+](=O)[O-])c1)c1ccccc1 (configuration not stated),.,.,.,.,.,.
CCc1ccc([C@@H]2CC=C(C(=O)O)[C@H](c3ccccc3F)N2S(=O)(=O)c2ccc(C)cc2)cc1,.,/,/,/,/,/
COc1ccc(C2C3=C(CC(C)(C)CC3=O)Nc3c2c(=O)[nH]c2nc(C)nn32)cc1 (configuration not stated),.,46,.,87,135,.
COCCOC(=O)c1cc(C(=O)c2cc(F)ccc2O)coc1=N,.,31,.,.,120,.
Cc1ccc(NC(=O)COC(=O)CN2C(=O)c3ccccc3C2=O)cc1S(=O)(=O)N(C)C,.,40,.,.,.,.
O=C1CCCN1C(=O)COc1ccccc1[N+](=O)[O-],.,.,/,/,/,.
Cc1cc(-c2ccccc2)nc2c(Br)c(=O)[nH]n12,13.1,.,.,.,.,.
O=[N+]([O-])c1cc(-c2ccc(/C=N/n3cnnc3)o2)ccc1Cl,.,.,/,/,/,-40
O=c1[nH]c(/C=C/c2cccc3ccccc23)nc2ccccc12,.,.,.,.,.,-50
CCCn1cc(CN2CCC(N3CCC(C(=O)N4CCOCC4)CC3)CC2)c(C)n1,/,.,.,.,.,.
NC(=O)CCN1CCC(c2nc3ccccc3s2)CC1,.,.,/,/,/,.
O=C(COC(=O)CCc1nc2ccccc2c(=O)[nH]1)Nc1ccccc1,24.4,/,/,/,/,/
O=C(COC(=O)c1ccc(NS(=O)(=O)c2ccc3c(c2)OCCO3)cc1)NC1CCS(=O)(=O)C1 (configuration not stated),.,?,.,.,.,.
O=C(Nc1ccccc1C(=O)Nc1ccccc1)c1ccccc1F,.,?,/,/,/,.
CCN(CC)C(=O)CCn1nc(-c2ccc(C)cc2)c2ccccc2c1=O,.,.,/,/,/,.
C=CCOc1ccc(C2C(C#N)=C(N)N(Nc3ccccc3)C3=C2C(=O)CC(C)(C)C3)cc1OC (configuration not stated),.,.,.,.,94.5,.
Cc1ccccc1N1CCN(C(=O)CCN2C(=O)c3ccccc3C2=O)CC1,.,.,.,.,.,.
N=C1/C(=C\c2coc3ccccc3c2=O)C(=O)N=C2SC(c3ccncc3)=NN12,.,.,.,.,.,.
CCOCCCNC(=S)N1CCN(Cc2ccc3c(c2)OCO3)CC1,.,.,.,.,.,.
